Laboratory results reported in ChEMBL document CHEMBL1129275, “Synthesis and in vitro and in vivo characteristics of an iodinated analogue of the beta-adrenoceptor antagonist carazolol” (J Med Chem, 1996).

Tests used:
[1] = test system: Oryctolagus cuniculus; test: […] biodistribution pattern of [123I]- ligand was evaluated in kidney of anesthetized rabbit after Intravenous injection of 50 uCi after 24 hr; format: ADME, organism-based; settings: in vivo
In short: (§1)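 Male New Zealand white rabbits (2.5–3.5 kg), anesthetized with xylazine 5 mg/kg plus ketamine 30 mg/kg im, given 50 µCi radioligand (specific activity >5000 Ci/mmol) iv via ear vein. Euthanized at set times by pentobarbital 200 mg/kg im, n = 3/time point. Organs removed and weighed, gamma-counted, decay/weight corrected; expressed as % ID x kg body weight/g tissue, mean ± SEM.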

[2] = test system: Oryctolagus cuniculus; test: Biodistribution pattern of [123I]- ligand was evaluated in intestine of anesthetized rabbit after Intravenous injection of 50 uCi after 1 hr; format: ADME, organism-based; settings: in vivo
In short: (§2)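 Male New Zealand white rabbits, 2.5–3.5 kg, anesthetized with 5 mg/kg xylazine plus 30 mg/kg ketamine im. Each received 50 uCi radioligand (specific activity > 5000 Ci/mmol) iv via ear vein. Animals were killed with 200 mg/kg pentobarbital im at the set time. Blood was drawn by intracardiac puncture and organs weighed. Gamma counting was decay-corrected, expressed as %ID x kg body weight/g tissue, mean ± SEM, n = 3/time point.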

[3] = test system: Oryctolagus cuniculus; test: Biodistribution pattern of [123I]- ligand was evaluated in intestine of anesthetized rabbit after Intravenous injection of 50 uCi after 6 hr; format: ADME, organism-based; settings: in vivo; in short: as §2
[4] = test system: Oryctolagus cuniculus; test: Biodistribution pattern of [123I]- ligand was evaluated in left atrial muscle of anesthetized rabbit after Intravenous injection of 50 uCi after 1 hr; format: ADME, organism-based, Muscle tissue; settings: in vivo; in short: as §2
[5] = test system: Oryctolagus cuniculus; test: Biodistribution pattern of [123I]- ligand was evaluated in left atrial muscle of anesthetized rabbit after Intravenous injection of 50 uCi after 5 min; format: ADME, organism-based, Muscle tissue; settings: in vivo; in short: as §2
[6] = test system: Oryctolagus cuniculus; test: Biodistribution pattern of [123I]- ligand was evaluated in left atrial muscle of anesthetized rabbit after Intravenous injection of 50 uCi after 6 hr; format: ADME, organism-based, Muscle tissue; settings: in vivo; in short: as §2
[7] = test system: Oryctolagus cuniculus; test: Biodistribution pattern of [123I]- ligand was evaluated in left ventricular muscle of anesthetized rabbit after Intravenous injection of 50 uCi after 24 hr; format: ADME, organism-based, Muscle tissue; settings: in vivo; in short: as §2
[8] = test system: Oryctolagus cuniculus; test: Biodistribution pattern of [123I]- ligand was evaluated in right atrial muscle of anesthetized rabbit after Intravenous injection of 50 uCi after 1 hr; format: ADME, organism-based, Muscle tissue; settings: in vivo; in short: as §1
[9] = test system: Oryctolagus cuniculus; test: Cerebral biodistribution pattern of [123I]- ligand was evaluated in pituitary gland of anesthetized rabbit after Intravenous injection of 50 uCi after 5 min; format: ADME, organism-based; settings: in vivo; in short: as §1
[10] = test system: Oryctolagus cuniculus; test: Cerebral biodistribution pattern of [123I]- ligand was evaluated in striatum of anesthetized rabbit after Intravenous injection of 50 uCi after 1 hr; format: ADME, organism-based; settings: in vivo; in short: as §1
[11] = test system: Oryctolagus cuniculus; test: Cerebral biodistribution pattern of [123I]- ligand was evaluated in striatum of anesthetized rabbit after Intravenous injection of 50 uCi after 24 hr; format: ADME, organism-based; settings: in vivo; in short: as §1
[12] = test system: Oryctolagus cuniculus; test: Cerebral biodistribution pattern of [123I]- ligand was evaluated in striatum of anesthetized rabbit after Intravenous injection of 50 uCi after 2 hr; format: ADME, organism-based; settings: in vivo; in short: as §1
[13] = test system: Oryctolagus cuniculus; test: Cerebral biodistribution pattern of [123I]- ligand was evaluated in striatum of anesthetized rabbit after Intravenous injection of 50 uCi after 6 hr; format: ADME, organism-based; settings: in vivo; in short: as §1
[14] = test system: Oryctolagus cuniculus; test: Cerebral biodistribution pattern of [123I]- ligand was evaluated in thalamus of anesthetized rabbit after Intravenous injection of 50 uCi after 4 hr; format: ADME, organism-based; settings: in vivo; in short: as §1
[15] = test system: Oryctolagus cuniculus; test: Cerebral biodistribution pattern of [123I]- ligand was evaluated in thalamus of anesthetized rabbit after Intravenous injection of 50 uCi after 6 hr; format: ADME, organism-based; settings: in vivo
In short: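 Male New Zealand white rabbits (2.5–3.5 kg) anesthetized with xylazine 5 mg/kg plus ketamine 30 mg/kg im; 50 uCi radioligand (specific activity > 5000 Ci/mmol) given iv via ear vein. Euthanized by pentobarbital 200 mg/kg im at set times up to 24 h (n = 3/time point). Brain regions weighed and gamma-counted, decay-corrected, expressed as % ID x kg body weight/g tissue, mean ± SEM.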

[16] = test system: Oryctolagus cuniculus; test: Biodistribution pattern of [123I]- ligand was evaluated in muscle of anesthetized rabbit after Intravenous injection of 50 uCi after 4 hr; format: ADME, organism-based, Muscle tissue; settings: in vivo; in short: as §2
[17] = test system: Oryctolagus cuniculus; test: Biodistribution pattern of [123I]- ligand was evaluated in muscle of anesthetized rabbit after Intravenous injection of 50 uCi after 5 min; format: ADME, organism-based, Muscle tissue; settings: in vivo; in short: as §1
[18] = test system: Oryctolagus cuniculus; test: Cerebral biodistribution pattern of [123I]- ligand was evaluated in frontal cortex of anesthetized rabbit after Intravenous injection of 50 uCi after 4 hr; format: ADME, organism-based; settings: in vivo; in short: as §1
[19] = test system: Oryctolagus cuniculus; test: Cerebral biodistribution pattern of [123I]- ligand was evaluated in hypothalamus of anesthetized rabbit after Intravenous injection of 50 uCi after 30 min; format: ADME, organism-based; settings: in vivo, 0.5 h; in short: as §1
[20] = test system: Oryctolagus cuniculus; test: Cerebral biodistribution pattern of [123I]- ligand was evaluated in pituitary gland of anesthetized rabbit after Intravenous injection of 50 uCi after 1 hr; format: ADME, organism-based; settings: in vivo; in short: as §1
[21] = test system: Oryctolagus cuniculus; test: Biodistribution pattern of [123I]- ligand was evaluated in blood of anesthetized rabbit after Intravenous injection of 50 uCi after 24 hr; format: ADME, organism-based; settings: in vivo; in short: as §2
[22] = test system: Oryctolagus cuniculus; test: Biodistribution pattern of [123I]- ligand was evaluated in blood of anesthetized rabbit after Intravenous injection of 50 uCi after 2 hr; format: ADME, organism-based; settings: in vivo; in short: as §2
[23] = test system: Oryctolagus cuniculus; test: Biodistribution pattern of [123I]- ligand was evaluated in blood of anesthetized rabbit after Intravenous injection of 50 uCi after 4 hr; format: ADME, organism-based; settings: in vivo; in short: as §2
[24] = test system: Oryctolagus cuniculus; test: Biodistribution pattern of [123I]- ligand was evaluated in fat of anesthetized rabbit after Intravenous injection of 50 uCi after 6 hr; format: ADME, organism-based, Adipose tissue; settings: in vivo; in short: as §2
[25] = test system: Oryctolagus cuniculus; test: Biodistribution pattern of [123I]- ligand was evaluated in fat of anesthetized rabbit after Intravenous injection of 50 uCi after 24 hr; format: ADME, organism-based, Adipose tissue; settings: in vivo; in short: as §2
[26] = test system: Oryctolagus cuniculus; test: Biodistribution pattern of [123I]- ligand was evaluated in fat of anesthetized rabbit after Intravenous injection of 50 uCi after 2 hr; format: ADME, organism-based, Adipose tissue; settings: in vivo; in short: as §2
[27] = test system: Oryctolagus cuniculus; test: Biodistribution pattern of [123I]- ligand was evaluated in spleen of anesthetized rabbit after Intravenous injection of 50 uCi after 2 hr; format: ADME, organism-based; settings: in vivo; in short: as §1
[28] = test system: Oryctolagus cuniculus; test: Biodistribution pattern of [123I]- ligand was evaluated in spleen of anesthetized rabbit after Intravenous injection of 50 uCi after 4 hr; format: ADME, organism-based; settings: in vivo; in short: as §1
[29] = test system: Oryctolagus cuniculus; test: Biodistribution pattern of [123I]- ligand was evaluated in spleen of anesthetized rabbit after Intravenous injection of 50 uCi after 5 min; format: ADME, organism-based; settings: in vivo; in short: as §1
[30] = test system: Oryctolagus cuniculus; test: Biodistribution pattern of [123I]- ligand was evaluated in spleen of anesthetized rabbit after Intravenous injection of 50 uCi after 6 hr; format: ADME, organism-based; settings: in vivo; in short: as §1
[31] = test system: Oryctolagus cuniculus; test: Biodistribution pattern of [123I]- ligand was evaluated in liver of anesthetized rabbit after Intravenous injection of 50 uCi after 1 hr; format: ADME, organism-based; settings: in vivo; in short: as §2
[32] = test system: Oryctolagus cuniculus; test: Biodistribution pattern of [123I]- ligand was evaluated in liver of anesthetized rabbit after Intravenous injection of 50 uCi after 2 hr; format: ADME, organism-based; settings: in vivo; in short: as §2
[33] = test system: Oryctolagus cuniculus; test: Biodistribution pattern of [123I]- ligand was evaluated in liver of anesthetized rabbit after Intravenous injection of 50 uCi after 30 min; format: ADME, organism-based; settings: in vivo, 0.5 h; in short: as §2
[34] = test system: Oryctolagus cuniculus; test: Biodistribution pattern of [123I]- ligand was evaluated in lung of anesthetized rabbit after Intravenous injection of 50 uCi after 2 hr; format: ADME, organism-based; settings: in vivo; in short: as §2
[35] = test system: Oryctolagus cuniculus; test: Biodistribution pattern of [123I]- ligand was evaluated in lung of anesthetized rabbit after Intravenous injection of 50 uCi after 24 hr; format: ADME, organism-based; settings: in vivo; in short: as §2
[36] = test system: Oryctolagus cuniculus; test: Cerebral biodistribution pattern of [123I]- ligand was evaluated in frontal cortex of anesthetized rabbit after Intravenous injection of 50 uCi after 6 hr; format: ADME, organism-based; settings: in vivo; in short: as §1

`CC(C)(/C=C/I)NC[C@H](O)COc1cccc2[nH]c3ccccc3c12` was tested, and the “ID x kg of body weight/g of tissue” value [1] was 0.02%, the “ID x kg of body weight/g of tissue” value [2] was 0.1% and the “ID x kg of body weight/g of tissue” value [3] was 0.05%. The “ID x kg of body weight/g of tissue” value [4] was 0.16%, the “ID x kg of body weight/g of tissue” value [5] was 0.36% and the “ID x kg of body weight/g of tissue” value [6] was 0.1%. The “ID x kg of body weight/g of tissue” value [7] was 0.02%, the “ID x kg of body weight/g of tissue” value [8] was under 0.13% and the “ID x kg of body weight/g of tissue” value [9] was 0.5%. The “ID x kg of body weight/g of tissue” value [10] was 0.07%, the “ID x kg of body weight/g of tissue” value [11] was 0.02% and the “ID x kg of body weight/g of tissue” value [12] was 0.07%. The “ID x kg of body weight/g of tissue” value [13] was 0.04%, the “ID x kg of body weight/g of tissue” value [14] was 0.03% and the “ID x kg of body weight/g of tissue” value [15] was 0.03%. The “ID x kg of body weight/g of tissue” value [16] was 0.04%, the “ID x kg of body weight/g of tissue” value [17] was 0.08% and the “ID x kg of body weight/g of tissue” value [18] was 0.06%. The ID x kg of body weight/g of tissue [19] was 0.09%, the “ID x kg of body weight/g of tissue” value [20] was 0.11% and the “ID x kg of body weight/g of tissue” value [21] was 0.01%. The “ID x kg of body weight/g of tissue” value [22] was 0.01%, the “ID x kg of body weight/g of tissue” value [23] was 0.01% and the “ID x kg of body weight/g of tissue” value [24] was 0.02%. For the same molecule, the “ID x kg of body weight/g of tissue” value [25] was 0.01%, the “ID x kg of body weight/g of tissue” value [26] was 0.04% and the “ID x kg of body weight/g of tissue” value [27] was 0.22%. The “ID x kg of body weight/g of tissue” value [28] was 0.1%, the “ID x kg of body weight/g of tissue” value [29] was 0.39% and the “ID x kg of body weight/g of tissue” value [30] was 0.07%. The “ID x kg of body weight/g of tissue” value [31] was 0.13%, the “ID x kg of body weight/g of tissue” value [32] was 0.09% and the ID x kg of body weight/g of tissue [33] was 0.19%. For the same molecule, the “ID x kg of body weight/g of tissue” value [34] was 1.29%, the “ID x kg of body weight/g of tissue” value [35] was 0.18% and the “ID x kg of body weight/g of tissue” value [36] was 0.05%.
